# An excerpt weighted towards active compounds, which were near 2% of everything screened.
# PAD4 FP inh – blocks human protein arginine deiminase 4; inhibition, % at 6.36 µM; Q9UM07; 0.41% of 330,000 active; recombinant PAD4, RCA probe fluorescence polarization;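 active = percent inhibition above a cutoff equal to the mean of all tested compounds plus 3 SD, cut at about 15% in these data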;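 note: 0% = PAD4 with RCA probe and DMSO and 100% = probe without PAD4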
# Apaf-1 inh – human Apaf-1 inhibition; O14727; reconstituted apoptosome caspase-3 activity, DEVD-Rh110 fluorescence; inhibition, % at 20 µM; 0.71% of 330,000 active; active = inhibition of at least 40% at 20 µM;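 note: plate controls were DMSO wells for no effect and DEVD-CHO caspase inhibitor wells for full effect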
#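 System: Apoptosome proteins | Medium: Hepes pH 7.5 with detergent and BSA | Also added: Cytochrome c trigger plus (Z-DEVD)2-Rh110 caspase-3 substrate | Incubation: 30 min compound preincubation, 50 min activation, room temperature | Detection: Rhodamine 110 fluorescence at Ex 480/Em 540 nm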
# GSTO1 inh – counter-screen for RBBP9 inhibitors: inhibitors of human GSTO1; recombinant GSTO1, activity-based probe fluorescence polarization; inhibition, % at 5.96 µM; 1.1% of 300,000 active; AID 1974;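 active = inhibition above the campaign mean inhibition plus 3 SD, cut at about 35% in these data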;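 note: 0% = GSTO1-1 with DMSO and 100% = wells lacking GSTO1-1 enzyme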
# Target sequence (P78417 whole entry, looked up): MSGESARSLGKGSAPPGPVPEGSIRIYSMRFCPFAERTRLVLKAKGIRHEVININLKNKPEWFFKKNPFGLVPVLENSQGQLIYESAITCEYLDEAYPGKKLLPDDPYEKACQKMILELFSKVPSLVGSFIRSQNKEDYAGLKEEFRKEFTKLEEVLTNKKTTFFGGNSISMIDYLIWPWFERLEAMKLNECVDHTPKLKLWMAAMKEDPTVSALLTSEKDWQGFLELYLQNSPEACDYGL
# PP5 inh – PP5 (human) phosphatase inhibition | AID 1987 | inhibition, % at 6.7 µM | purified PP5c, OMFP substrate fluorescence | 0.18% of 320,000 active;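 active = inhibition above the campaign's mean inhibition across all tested compounds plus 3 SD, cut at about 9.5% in these data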;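 note: 0% = DMSO only and 100% = 100 µM cantharidin control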
# UCH37 DUB inh – human UCH37 deubiquitinating enzyme inhibition. Q9Y5K5. AID 588478. purified proteasome/UCH37, Ub-AMC cleavage fluorescence. inhibition, % (no concentration beside the values). 0.33% of 330,000 active;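 active = mean inhibition over replicate wells above about 20%, limit read from the data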;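 note: 0% = compound-free wells with enzyme and 100% = wells lacking proteasome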
# Target sequence (Q9Y5K5 whole entry, looked up): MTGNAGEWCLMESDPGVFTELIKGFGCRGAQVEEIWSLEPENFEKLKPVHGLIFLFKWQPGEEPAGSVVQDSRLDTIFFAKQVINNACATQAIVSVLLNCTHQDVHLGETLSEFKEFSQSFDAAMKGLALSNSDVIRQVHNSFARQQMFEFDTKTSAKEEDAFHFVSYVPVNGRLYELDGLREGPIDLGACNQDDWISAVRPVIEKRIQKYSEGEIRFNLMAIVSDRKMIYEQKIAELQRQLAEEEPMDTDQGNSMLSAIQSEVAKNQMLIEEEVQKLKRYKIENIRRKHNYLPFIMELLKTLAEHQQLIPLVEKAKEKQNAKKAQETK
#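 Reagent: Ub-AMC substrate; assay system: Proteasome-associated human UCH37 deubiquitinase; controls: no-proteasome and no-compound wells; read-out: % inhibition of Ub-AMC cleavage fluorescence; timing: 30 min preincubation with enzyme, 25 min cleavage at room temperature; signal: AMC fluorescence from Ub-AMC cleavage, excitation 355 nm, emission 460 nm; buffer or medium: Tris-HCl pH 7.4 plus ovalbumin, ATP-MgCl2, DTT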
# CTSL1 counter – blocks F. hepatica cathepsin L1 in PFM18AAP counter-screen; recombinant F. hepatica cathepsin L1, Z-Leu-Arg-MCA fluorescence; inhibition, % at 5.96 µM; 0.49% of 300,000 active; AID 1906;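 active = inhibition above the mean of all tested compounds plus 3 SD, set per screening campaign, cut at about 17% in these data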;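 note: 0% = plate median of test compound wells and 100% = 1 µM Z-Phe-Ala-diazomethylketone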
# GSTO1 inh conf – confirmation of human GSTO1 inhibitors; 54% of 2,400 active; recombinant GSTO1, probe fluorescence polarization; inhibition, % at 5.96 µM; shares compounds with GSTO1 inh; AID 2176;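 active = inhibition above the primary screen's cutoff, its mean inhibition plus 3 SD, cut at about 35% in these data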;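 note: loss of polarization as inhibitors block binding of rhodamine sulfonate ester activity probe; 0% = GSTO1 with DMSO and 100% = wells lacking GSTO1 enzyme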
# GSTO1 ABPP inh – inhibitors of recombinant human GSTO1; shares compounds with GSTO1 inh; gel ABPP SE-Rh probe fluorescence; inhibition, % at 1 µM; 30% of 130 active; AID 463110;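 active = inhibition of the enzyme GSTO1 above about 75%, limit read from the data; inactive = inhibition below that limit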
# * = called active by the depositor; i = inactive; . = no result shown; ! = not confirmed by another sample.
SMILES,PAD4 FP inh,Apaf-1 inh,GSTO1 inh,PP5 inh,UCH37 DUB inh,CTSL1 counter,GSTO1 inh conf,others
O=C1NC(=O)N(CC2CCCO2)C(=O)/C1=C/c1cccs1 (configuration not stated),-2.3,-3.3,4.7,1.1,3.8,-4.1,.,
CN(C)C1C(=O)C(C(N)=O)=C(O)C2(O)C(=O)C3=C(O)c4c(O)cccc4C(C)(O)C3CC12 (configuration not stated),-0.8,.,69.5*,0.0,0.5,-4.1,28.5,
Cc1ccc(NC(=O)CCSc2ccccc2)c(C)c1,-1.8,-8.5,4.8,-0.7,1.3,-0.7,.,
CCC(C)NC(=O)c1c(N)n(Cc2ccc3c(c2)OCO3)c2nc3ccccc3nc12 (configuration not stated),-15.5,96.1*,52.6*,3.8,-159.2,-1.2,6.2,
COc1ccc(C(=O)NN=CC23CC[C@@H](O)CC2(O)CC[C@@H]2[C@@H]3CCC3(C)C(C4=CC(=O)OC4)CCC23O)cc1 (some centres not stated),.,.,.,.,5.6,.,.,
COP(=S)(OC)SCN1C(=O)c2ccccc2C1=O,1.6,12.1,38.0*,2.9,1.3,-8.7,60.0*,
CN1C(=O)C(Cc2ccc(OCc3ccccc3)cc2)C(=O)N(C)C1=O,0.2,13.3,3.8,1.4,10.9,0.7,.,
CCN(CC)c1ccc(/C=C2/C(=O)NC(=O)N(CC3CCCO3)C2=O)cc1 (configuration not stated),-14.5,-2.0,43.1*,2.5,2.2,5.6,8.4,
COC(=O)c1cc(C(O)(C(=O)OC)C(F)(F)F)c(N=CN(C)C)s1 (configuration not stated),.,.,.,.,7.8,.,.,
N/C(=N\N=C/c1ccc(-c2ccc(O)c(C(=O)O)c2)o1)N[N+](=O)[O-],1.1,-8.0,40.0*,1.7,.,4.0,57.3*,
Cc1ccc(CNC(=O)COC(=O)c2nc(-c3ccccc3)oc2C)cc1,1.0,3.4,.,-1.2,1.5,.,.,
COC(=O)C1=C(c2ccc(F)cc2F)C[C@@H]2CC[C@H]1N2C(=O)N1CCCC1,2.2,-0.9,.,2.0,-0.5,.,.,
COc1ccc2c(c1)NP(=S)(Oc1ccccc1)N2 (configuration not stated),-2.3,50.1*,9.4,2.1,3.0,-1.6,.,
NCC(O)c1cc(O)c(O)cc1F (configuration not stated),-7.4,30.0,49.7*,-0.2,0.7,-1.7,8.1,
O=c1c2ccccc2nc(CSc2ncnc3nc[nH]c23)n1-c1ccccc1,-2.0,-1.3,0.1,2.1,0.7,0.4,.,
O=C(Nc1ccc(Cl)cc1)ON=C(c1ccccc1)c1ccccn1,.,.,.,.,1.7,.,.,
CC(CC(c1ccccc1)c1c(O)c2ccccc2oc1=O)=NNc1ccc([N+](=O)[O-])cc1[N+](=O)[O-] (configuration not stated),.,.,.,.,10.0,.,.,
CC1CC(NC(=O)C2C3CCC(O3)C2C(=O)O)CC(C)(C)C1 (configuration not stated),-9.0,-1.0,6.7,79.4*,0.9,-4.1,.,
O=C(O)c1ccc2c(c1)C1C(Cl)C(Sc3ccccc3[N+](=O)[O-])CC1C(c1cccc([N+](=O)[O-])c1)N2 (configuration not stated),.,.,.,.,7.4,.,.,
COc1cc(CC2C(=O)N(C)C(=O)N(C)C2=O)ccc1OCc1ccccc1,-0.8,14.6,21.4,4.3,24.3*,-2.2,.,
Cc1cccc(N=Cc2c(O)n(-c3ccccc3C)c(=O)[nH]c2=O)c1,-2.8,-20.6,3.0,-0.3,8.4,-2.0,.,
CCCCCC(=NO)c1c[nH]c2ccccc12,.,.,.,.,4.5,.,.,
Cc1nc(CCl)cc(=O)[nH]1,-0.4,6.1,68.6*,0.2,0.8,1.7,77.0*,GSTO1 ABPP inh=17.0
O=C1NC(=O)C(=CN2CCc3ccccc32)C(=O)N1,-8.4,-2.9,39.3*,5.1,0.7,-3.0,5.1,
O=C1NC(=O)C(=Cc2csc3ccccc23)C(=O)N1,2.1,-0.5,6.0,1.7,.,4.1,.,
SMILES,PAD4 FP inh,Apaf-1 inh,GSTO1 inh,PP5 inh,UCH37 DUB inh,CTSL1 counter,GSTO1 inh conf,others
O=C1OCCN1N=Cc1ccc([N+](=O)[O-])o1,.,.,.,.,4.4,.,.,
CN(C)[C@@H]1C(=O)C(C(N)=O)=C(O)[C@@]2(O)C(=O)C3=C(O)c4c(O)cccc4[C@@](C)(O)C3[C@H](O)C12 (some centres not stated),-1.1,-13.0,62.2*,0.8,-7.1,3.8,65.7*!,
CCN(CC)C(=O)c1ccc2c(c1)C1C(Cl)C(Sc3ccccc3[N+](=O)[O-])CC1C(C(=O)O)N2 (configuration not stated),-1.5,25.4,52.4*,1.1,6.8,-1.3,48.6*,
Cc1ccc2c(c1)NP(=S)(Oc1ccccc1)N2 (configuration not stated),.,.,.,.,2.3,.,.,
COC(=O)C1=C(c2ccc(F)cc2F)C[C@@H]2CC[C@H]1N2C(=O)N1CCCCC1,8.6,4.4,.,0.5,21.3*,.,.,
C#C[C@@]1(O)CCC2C3CCC4=CC(=NOCC(=O)NC(CCC(N)=O)C(=O)O)CC[C@]4(C)C3CC[C@@]21C (some centres not stated),.,.,.,.,-0.2,.,.,
CC(C)Oc1ccc(Cc2c(O)[nH]c(=O)[nH]c2=O)cc1,-2.5,-23.5,40.1*,-2.6,9.5,-0.2,4.8,
O=c1c2ccccc2nc(CSc2ncnc3nc[nH]c23)n1-c1ccccc1Cl,3.0,3.7,-5.9,-1.2,1.5,21.2*,.,
CCCOC(=O)C1C2CCC(O2)C1C(=O)O (configuration not stated),.,.,.,.,2.6,.,.,
CC1Oc2ccccc2N(CC(=O)N2CCCC2)C1=O (configuration not stated),-1.6,-21.7,11.0,7.4,0.8,9.6,.,
Cc1ccc(C(=O)N/C(=C\c2ccc(C(C)C)cc2)C(=O)NCCCN2CCOCC2)cc1,0.0,-7.9,2.6,0.0,3.0,6.8,.,
Cc1ccccc1-n1c(O)c(C=Nc2ccc(N(C)C)cc2)c(=O)[nH]c1=O,9.1,24.4,45.2*,2.4,11.6,-0.6,5.5,
CC1=NN(c2ccccc2)C(=O)C1/C=C1/C(=O)NC(=O)N(c2cc(C)cc(C)c2)C1=O (configuration not stated),15.9*,-1.0,18.2,1.7,2.6,0.2,.,
COc1cc(O)cc2c1C(=O)OC(C)CCCC(=O)CCCC=C2 (configuration not stated),.,.,.,.,5.4,.,.,
CC(C)(C)OC(=O)c1c(N)n(Cc2ccco2)c2nc3ccccc3nc12,18.6*,17.1,56.4*,1.4,i,6.6,3.4,

# Screens as filed in PubChem.
